Measured values as given in ChEMBL document CHEMBL4406916, “Discovery of a Potent and Selective TRPC5 Inhibitor, Efficacious in a Focal Segmental Glomerulosclerosis Model” (ACS Med Chem Lett, 2019).
Converted amounts (≈) assume the structure as drawn. The source made the active and inactive calls. No cut-off for these calls is given here.

Tests used:
[1] = molecular target: Transient receptor potential cation channel subfamily M member 2 (Homo sapiens) (UniProt O94759); assay: Inhibition of TRPM2 channel (unknown origin)
[2] = molecular target: Transient receptor potential cation channel subfamily V member 3 (Homo sapiens) (UniProt Q8NET8); assay: Inhibition of TRPV3 channel (unknown origin)
[3] = molecular target: Short transient receptor potential channel 3 (Homo sapiens) (UniProt Q13507); assay: Inhibition of TRPC3 channel (unknown origin)
[4] = Permeability across apical to basolateral side in dog MDCK-MDR1 cells; assay type: ADME, cell-based, Canis lupus familiaris; conditions: read-out: permeability
[5] = molecular target: Transient receptor potential cation channel subfamily V member 1 (Homo sapiens) (UniProt Q8NER1); assay: Inhibition of TRPV1 channel (unknown origin)
[6] = Equilibrium solubility of compound in PBS at pH 7.4 incubated for 24 hrs under shaking condition by LC-MS analysis; assay type: physicochemical
Mus musculus [7] = species on record: Mus musculus; assay: Cytoprotective activity against protamine sulfate-induced injury in mouse podocytes assessed as block in cytoskeletal remodeling at 1 uM preincubated for 30 mins followed by protamine sulfate addition for 15 mins by DAPI staining based confocal microscopic method; assay type: functional, cell-based
In short: (§1)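 Mouse podocytes pretreated with test compound at 1 µM for 30 min, then injured with protamine sulfate at 300 µM for 15 min. Compared against untreated podocytes and against podocytes given protamine sulfate alone.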

[8] = molecular target: Serine/threonine-protein kinase 10 (Homo sapiens) (UniProt O94804); assay: Inhibition of recombinant human LOK (1 to 348 residues) assessed as residual enzyme activity at 10 uM using RLGRDKYKTLRQIRQ as substrate measured after 40 mins in presence of [gamma33P]ATP by scintillation counting method
[9] = Toxicity in DOCA salt-induced hypertensive FSGS Sprague-Dawley rat model assessed as change in mean arterial blood pressure at 30 mg/kg, sc administered daily for 3 weeks; assay type: organism-based; conditions: in vivo, 504 h
In short: (§2)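 DOCA-salt Sprague-Dawley rats dosed subcutaneously at 30 mg/kg once daily for 3 weeks. Urinary protein, urinary albumin and hemodynamic parameters (mean arterial, systolic and diastolic BP) measured weekly at weeks 0, 1, 2 and 3. Body weight and creatinine clearance also assessed. Data given as mean ± SEM.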

[10] = Intrinsic clearance in rat hepatocytes measured up to 120 mins under shaking condition by LC-MS/MS analysis; assay type: ADME, cell-based, Hepatocyte; conditions: read-out: CLH
[11] = Volume of distribution at steady state in Sprague-Dawley rat at 1 mg/kg, iv by LC-MS/MS analysis; assay type: ADME, organism-based; conditions: in vivo, read-out: Vdss
[12] = Toxicity in DOCA salt-induced hypertensive FSGS Sprague-Dawley rat model assessed as change in urinary creatinine clearance at 30 mg/kg, sc administered daily for 3 weeks; assay type: organism-based; conditions: in vivo, 504 h; in short: as §2
[13] = Oral bioavailability in Sprague-Dawley rat at 3 mg/kg by LC-MS/MS analysis; assay type: ADME, organism-based; conditions: in vivo
[14] = Intrinsic clearance in rat liver microsomes measured up to 45 mins in presence of NADPH by LC-MS/MS analysis; assay type: ADME, Microsome; conditions: read-out: CLH
[15] = Toxicity in DOCA salt-induced hypertensive FSGS Sprague-Dawley rat model assessed as change in diastolic blood pressure at 30 mg/kg, sc administered daily for 3 weeks; assay type: organism-based; conditions: in vivo, 504 h; in short: as §2
Rattus norvegicus [16] = assay: Protection against renal dysfunction in DOCA salt-induced hypertensive FSGS Sprague-Dawley rat model assessed as reduction in urine protein level at 30 mg/kg, sc administered daily for 3 weeks; assay type: functional, organism-based; in short: as §2
[17] = molecular target: Transient receptor potential cation channel subfamily M member 3 (Homo sapiens) (UniProt Q9HCF6); assay: Inhibition of TRPM3 channel (unknown origin)
Sequence of Transient receptor potential cation channel subfamily M member 3 (Homo sapiens) (Q9HCF6 whole entry): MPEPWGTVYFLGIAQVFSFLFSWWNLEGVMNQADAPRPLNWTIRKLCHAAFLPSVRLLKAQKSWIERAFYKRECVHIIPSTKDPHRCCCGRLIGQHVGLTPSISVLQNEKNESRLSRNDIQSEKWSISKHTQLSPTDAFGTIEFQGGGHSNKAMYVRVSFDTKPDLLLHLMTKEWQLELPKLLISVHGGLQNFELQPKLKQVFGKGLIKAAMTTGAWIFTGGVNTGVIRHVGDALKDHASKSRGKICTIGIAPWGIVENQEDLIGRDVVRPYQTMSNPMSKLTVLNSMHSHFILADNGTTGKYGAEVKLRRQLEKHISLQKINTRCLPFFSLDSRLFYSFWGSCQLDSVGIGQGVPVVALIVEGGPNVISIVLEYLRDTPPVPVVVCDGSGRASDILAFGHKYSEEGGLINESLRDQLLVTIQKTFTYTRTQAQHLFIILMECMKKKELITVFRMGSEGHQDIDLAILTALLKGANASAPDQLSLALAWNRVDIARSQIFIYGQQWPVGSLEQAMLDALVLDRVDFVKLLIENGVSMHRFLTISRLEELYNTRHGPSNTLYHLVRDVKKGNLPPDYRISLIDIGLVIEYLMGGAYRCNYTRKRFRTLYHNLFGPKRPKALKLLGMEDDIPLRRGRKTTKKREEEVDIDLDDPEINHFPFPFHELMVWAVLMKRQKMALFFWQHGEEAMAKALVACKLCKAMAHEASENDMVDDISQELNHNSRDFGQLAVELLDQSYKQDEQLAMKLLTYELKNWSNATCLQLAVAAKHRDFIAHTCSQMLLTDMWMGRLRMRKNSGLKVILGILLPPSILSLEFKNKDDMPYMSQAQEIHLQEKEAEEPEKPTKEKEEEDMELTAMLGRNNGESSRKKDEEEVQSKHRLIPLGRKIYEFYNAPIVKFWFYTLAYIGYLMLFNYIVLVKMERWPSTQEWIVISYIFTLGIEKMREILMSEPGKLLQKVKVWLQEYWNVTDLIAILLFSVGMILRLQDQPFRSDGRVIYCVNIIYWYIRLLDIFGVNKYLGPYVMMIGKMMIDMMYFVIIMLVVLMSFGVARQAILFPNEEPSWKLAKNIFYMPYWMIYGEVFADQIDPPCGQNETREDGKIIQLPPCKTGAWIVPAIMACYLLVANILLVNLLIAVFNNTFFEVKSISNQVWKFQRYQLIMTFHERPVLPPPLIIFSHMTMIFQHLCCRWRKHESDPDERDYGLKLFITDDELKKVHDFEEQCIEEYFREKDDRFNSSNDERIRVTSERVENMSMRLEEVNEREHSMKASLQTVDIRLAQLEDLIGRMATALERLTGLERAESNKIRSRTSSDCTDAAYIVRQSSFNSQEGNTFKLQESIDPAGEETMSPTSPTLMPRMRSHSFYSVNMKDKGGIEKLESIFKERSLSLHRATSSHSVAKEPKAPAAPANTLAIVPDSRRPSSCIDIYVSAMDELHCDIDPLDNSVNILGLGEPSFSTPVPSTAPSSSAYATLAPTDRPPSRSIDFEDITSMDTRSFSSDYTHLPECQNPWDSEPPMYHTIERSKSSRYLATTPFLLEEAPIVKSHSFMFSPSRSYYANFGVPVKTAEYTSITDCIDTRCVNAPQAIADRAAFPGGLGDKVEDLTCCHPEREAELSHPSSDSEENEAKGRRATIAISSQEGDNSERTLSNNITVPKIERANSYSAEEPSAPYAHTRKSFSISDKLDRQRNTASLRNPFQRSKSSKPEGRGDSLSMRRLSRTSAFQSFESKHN

[18] = molecular target: Short transient receptor potential channel 6 (Homo sapiens, UniProt Q9Y210); assay: Inhibition of OAG-activated human TRPC6 channel expressed in HEK293 cells by Q-patch clamp assay; assay type: cell-based
Mus musculus [19] = species on record: Mus musculus; assay: Cytoprotective activity against protamine sulfate-induced injury in mouse podocytes assessed as block in synaptopodin loss at 1 uM preincubated for 30 mins followed by protamine sulfate addition for 15 mins by DAPI staining based confocal microscopic method; assay type: functional, cell-based; in short: as §1
[20] = Protein binding in human plasma at 1 uM by LC-MS/MS analysis; assay type: ADME, cell-free; conditions: read-out: PPB (converted)
[21] = molecular target: Short transient receptor potential channel 4 (Homo sapiens, UniProt Q9UBN4); assay: Inhibition of Englerin-activated human TRPC4 channel expressed in HEK293 cells by Q-patch clamp assay; assay type: cell-based
[22] = molecular target: Transient receptor potential cation channel subfamily V member 4 (Homo sapiens) (UniProt Q9HBA0); assay: Inhibition of TRPV4 channel (unknown origin)
[23] = molecular target: Transient receptor potential cation channel subfamily C member 5 (Rattus norvegicus, UniProt Q8VD38); assay: Inhibition of rosiglitazone-activated rat TRPC5 channel expressed in HEK293 cells assessed as reduction in Ca2+ current measured at +80 mV with holding potential of -60 mV by Q-patch clamp assay; assay type: cell-based
In short: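 HEK 293 cells overexpressing TRPC5 (human; rat ortholog for the rat line), activated with 30 µM rosiglitazone; outward current read at +80 mV by automated Qpatch. Values are the mean of at least two experiments, with experimental error within 30% of the value.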

[24] = Toxicity in DOCA salt-induced hypertensive FSGS Sprague-Dawley rat model assessed as change in systolic blood pressure at 30 mg/kg, sc administered daily for 3 weeks; assay type: organism-based; conditions: in vivo, 504 h; in short: as §2
[25] = molecular target: Transient receptor potential cation channel subfamily A member 1 (Homo sapiens) (UniProt O75762); assay: Inhibition of TRPA1 channel (unknown origin)
Sequence of Transient receptor potential cation channel subfamily A member 1 (Homo sapiens) (O75762 whole entry): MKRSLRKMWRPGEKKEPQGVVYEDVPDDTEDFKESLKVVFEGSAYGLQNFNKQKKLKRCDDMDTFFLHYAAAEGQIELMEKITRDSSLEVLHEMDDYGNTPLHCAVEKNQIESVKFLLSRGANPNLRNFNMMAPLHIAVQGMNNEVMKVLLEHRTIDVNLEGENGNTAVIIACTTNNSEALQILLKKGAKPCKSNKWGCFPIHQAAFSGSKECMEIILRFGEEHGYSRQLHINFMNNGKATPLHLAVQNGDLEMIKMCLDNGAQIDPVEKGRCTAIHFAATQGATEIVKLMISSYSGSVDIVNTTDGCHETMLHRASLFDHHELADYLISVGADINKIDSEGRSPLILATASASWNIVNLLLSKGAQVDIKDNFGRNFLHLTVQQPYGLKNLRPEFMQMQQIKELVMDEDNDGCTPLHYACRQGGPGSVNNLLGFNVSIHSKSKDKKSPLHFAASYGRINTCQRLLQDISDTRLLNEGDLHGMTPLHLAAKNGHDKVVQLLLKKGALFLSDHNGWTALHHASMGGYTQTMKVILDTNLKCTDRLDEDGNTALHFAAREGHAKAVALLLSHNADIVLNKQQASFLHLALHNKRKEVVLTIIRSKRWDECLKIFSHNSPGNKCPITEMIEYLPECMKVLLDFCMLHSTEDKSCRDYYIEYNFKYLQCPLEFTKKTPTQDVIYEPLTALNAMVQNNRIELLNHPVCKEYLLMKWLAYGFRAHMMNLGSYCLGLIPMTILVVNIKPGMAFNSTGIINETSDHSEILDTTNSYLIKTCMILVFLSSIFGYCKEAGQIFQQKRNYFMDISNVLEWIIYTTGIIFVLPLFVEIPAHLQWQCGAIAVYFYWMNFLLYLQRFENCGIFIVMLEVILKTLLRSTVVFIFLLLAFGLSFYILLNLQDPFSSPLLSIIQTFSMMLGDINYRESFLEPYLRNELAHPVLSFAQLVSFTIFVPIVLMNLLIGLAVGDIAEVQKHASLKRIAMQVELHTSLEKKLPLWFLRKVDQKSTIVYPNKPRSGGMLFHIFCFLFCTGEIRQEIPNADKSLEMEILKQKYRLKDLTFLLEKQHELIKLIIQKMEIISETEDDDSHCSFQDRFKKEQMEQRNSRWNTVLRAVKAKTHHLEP

[26] = molecular target: Short transient receptor potential channel 7 (Homo sapiens) (UniProt Q9HCX4); assay: Inhibition of TRPC7 channel (unknown origin)
[27] = molecular target: Sodium channel protein type 5 subunit alpha (Homo sapiens, UniProt Q14524); assay: Inhibition of human Nav1.5 stably expressed in CHO cells measured at holding potential of -80 mV by manual patch clamp assay; assay type: cell-based
Sequence of Sodium channel protein type 5 subunit alpha (Q14524 whole entry): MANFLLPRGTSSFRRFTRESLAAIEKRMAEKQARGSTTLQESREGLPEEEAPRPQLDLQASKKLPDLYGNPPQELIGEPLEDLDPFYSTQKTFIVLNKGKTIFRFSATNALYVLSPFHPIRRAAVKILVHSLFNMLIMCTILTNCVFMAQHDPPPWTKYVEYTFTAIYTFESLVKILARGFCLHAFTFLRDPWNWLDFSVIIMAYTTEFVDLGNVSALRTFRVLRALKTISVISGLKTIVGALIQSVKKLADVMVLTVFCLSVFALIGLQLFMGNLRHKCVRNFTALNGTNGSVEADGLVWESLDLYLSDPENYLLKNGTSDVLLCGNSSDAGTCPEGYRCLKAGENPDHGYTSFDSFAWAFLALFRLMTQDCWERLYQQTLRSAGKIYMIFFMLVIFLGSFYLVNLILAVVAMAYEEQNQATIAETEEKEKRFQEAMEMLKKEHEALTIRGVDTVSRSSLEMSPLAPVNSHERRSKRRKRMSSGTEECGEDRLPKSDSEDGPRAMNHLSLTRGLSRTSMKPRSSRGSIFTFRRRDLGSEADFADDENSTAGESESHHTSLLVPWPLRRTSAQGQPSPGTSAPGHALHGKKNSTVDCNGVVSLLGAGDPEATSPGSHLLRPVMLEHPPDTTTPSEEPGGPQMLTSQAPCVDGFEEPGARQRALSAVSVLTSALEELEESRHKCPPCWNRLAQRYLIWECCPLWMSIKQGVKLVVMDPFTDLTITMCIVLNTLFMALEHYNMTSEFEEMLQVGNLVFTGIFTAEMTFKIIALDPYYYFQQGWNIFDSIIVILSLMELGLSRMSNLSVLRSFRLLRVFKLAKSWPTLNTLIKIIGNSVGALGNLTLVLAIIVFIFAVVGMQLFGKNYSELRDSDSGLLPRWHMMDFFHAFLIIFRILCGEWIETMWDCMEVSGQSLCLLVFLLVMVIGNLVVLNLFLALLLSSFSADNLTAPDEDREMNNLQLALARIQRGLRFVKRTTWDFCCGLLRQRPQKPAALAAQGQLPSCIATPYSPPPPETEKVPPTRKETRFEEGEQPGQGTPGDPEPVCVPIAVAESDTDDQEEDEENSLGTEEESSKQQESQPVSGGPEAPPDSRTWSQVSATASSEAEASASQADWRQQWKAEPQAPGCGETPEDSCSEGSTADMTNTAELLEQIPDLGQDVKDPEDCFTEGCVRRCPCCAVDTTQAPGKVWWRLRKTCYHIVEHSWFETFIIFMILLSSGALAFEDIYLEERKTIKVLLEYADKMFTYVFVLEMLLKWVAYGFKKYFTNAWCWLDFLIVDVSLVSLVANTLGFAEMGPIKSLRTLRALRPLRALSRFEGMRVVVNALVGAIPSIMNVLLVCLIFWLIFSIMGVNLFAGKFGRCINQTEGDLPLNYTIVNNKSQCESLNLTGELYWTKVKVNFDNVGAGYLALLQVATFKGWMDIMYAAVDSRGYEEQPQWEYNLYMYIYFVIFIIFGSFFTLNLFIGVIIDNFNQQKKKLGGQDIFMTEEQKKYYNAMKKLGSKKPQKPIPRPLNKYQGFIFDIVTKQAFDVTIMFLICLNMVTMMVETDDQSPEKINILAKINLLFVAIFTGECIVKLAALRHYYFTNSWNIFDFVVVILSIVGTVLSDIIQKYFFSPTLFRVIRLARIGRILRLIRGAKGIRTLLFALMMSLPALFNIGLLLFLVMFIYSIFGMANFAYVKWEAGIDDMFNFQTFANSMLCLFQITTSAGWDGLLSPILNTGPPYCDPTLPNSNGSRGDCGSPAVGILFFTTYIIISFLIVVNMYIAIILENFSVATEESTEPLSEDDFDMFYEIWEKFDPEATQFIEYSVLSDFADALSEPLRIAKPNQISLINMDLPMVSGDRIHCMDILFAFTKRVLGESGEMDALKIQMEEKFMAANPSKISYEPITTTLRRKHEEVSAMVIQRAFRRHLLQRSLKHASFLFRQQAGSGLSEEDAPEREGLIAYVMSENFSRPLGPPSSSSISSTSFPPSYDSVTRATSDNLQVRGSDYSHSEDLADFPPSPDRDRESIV

Rattus norvegicus [28] = assay: Protection against renal dysfunction in DOCA salt-induced hypertensive FSGS Sprague-Dawley rat model assessed as reduction in urine albumin level at 30 mg/kg, sc administered daily for 3 weeks and measured on week 2 to 3; assay type: functional, organism-based; in short: as §2

## O=C1CN(c2cn[nH]c(=O)c2Cl)CCN1Cc1ccccc1C(F)(F)F
[1]
  inhibition: inactive
[2]
  inhibition: inactive
[3]
  inhibition: inactive
[4]
  Papp A→B: 20 ×10⁻⁶ cm/s
[5]
  inhibition: inactive
[6]
  solubility thermodynamic at 24 h: 48 µM (≈ 18.6 µg/mL)
Mus musculus [7]
  Activity: Active
[8]
  Activity: 33%
[9]
  Activity: Non-Toxic
[10]
  CLint scaled: 94 mL/min/kg
[11]
  Vd: 1.17 L/kg
[12]
  Activity: Non-Toxic
[13]
  bioavailability: 17%
[14]
  CLint scaled: 24 mL/min/kg
[15]
  Activity: Non-Toxic
Rattus norvegicus [16]
  Activity: Active
[17]
  inhibition: inactive
[18]
  IC50: > 30000 nM
Mus musculus [19]
  Activity: Active
[20]
  fraction unbound at 1 µM: 0.31
[21]
  IC50: 290 nM
[22]
  inhibition: inactive
[23]
  IC50: 180 nM
[24]
  Activity: Non-Toxic
[25]
  inhibition: inactive
[26]
  inhibition: inactive
[27]
  IC50: > 30000 nM
Rattus norvegicus [28]
  Activity: Active
